Assay outcomes from PubChem.
This is a sample that favours compounds with a hit; in the whole collection about 2.1% have one here.
INS promoter inh – TRM-6 insulin promoter activity inhibition | TRM-6 cells (human fetal islet line), insulin promoter-eGFP reporter, imaging; reporter expression induced with tamoxifen | inhibition, % at 2 µM | 130,000 compounds, 0.9% hits | AID 1273;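 active means inhibition above the mean plus 3 SD, with well images judged a real hit on visual review, cut at about 60% in these data, passing the limit was not always enough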
Insulin prom up – MIN6 insulin promoter up-regulation. AID 1625. MIN6 insulin promoter-GFP reporter, high-content imaging; stronger effect = higher value. z-score at 5 µM. 190,000 compounds, 0.3% hits;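 active means z-score above 3 at 5 µM with at least 500 cells counted in the well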
Dynein cargo inh – blocks dynein driven cargo transport along microtubules; 220,000 compounds, 0.47% hits; 3617.4 mouse cells, GR-EGFP nuclear translocation imaging; test concentration mostly 20 µM; stimulated with dexamethasone, 1 µM; stronger effect = lower value; z-score, hits read low;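 active means plate z-score of nuclear minus cytoplasmic receptor signal below a set negative limit, without overly bright fluorescence or cell loss, cut at about -3.5 in these data, passing the limit was not always enough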;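 further: z-score of nuclear minus cytoplasmic ring GR-EGFP intensity difference per well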
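Buffer or medium: tet-free medium with charcoal-stripped serum / Also added: dexamethasone agonist, 1.0 µM final, for 30 min / Timing: induction 48 h, compound 1 h, agonist 30 min / Measured by: high-content fluorescence imaging after fixation / Read-out: nuclear-to-cytoplasmic GR-EGFP distribution per well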
Autophagy HCS – modulators of autophagy | MEF GFP-LC3 puncta imaging; test concentration mostly 10 µM | 190,000 compounds, 0.98% hits | calls only at 10 µM (by protocol);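 active means percentage of spot-positive cells more than 3 SD above its plate mean, without a fluorescence outlier flag or 80% toxicity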;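 further: spot-positive cell cutoff set from DMSO-treated cells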
PERK inh – blocks human PERK kinase; Q9NZJ5; CHO PERK-DD fusion, SEAP luminescence translation reporter; 220,000 compounds, 0.17% hits; inhibition, % at 5.6 µM;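 active means inhibition above the mean inhibition of all tested compounds plus 3 SD, set separately per screening campaign, cut at about 2.9% in these data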;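 further: PERK kinase domain activated by AP20187 dimerizer at 100 nM; 0% = DMSO with dimerizer and 100% = rapamycin at 8.4 µM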
Target sequence (Q9NZJ5 whole entry, looked up, the tested form may be a part): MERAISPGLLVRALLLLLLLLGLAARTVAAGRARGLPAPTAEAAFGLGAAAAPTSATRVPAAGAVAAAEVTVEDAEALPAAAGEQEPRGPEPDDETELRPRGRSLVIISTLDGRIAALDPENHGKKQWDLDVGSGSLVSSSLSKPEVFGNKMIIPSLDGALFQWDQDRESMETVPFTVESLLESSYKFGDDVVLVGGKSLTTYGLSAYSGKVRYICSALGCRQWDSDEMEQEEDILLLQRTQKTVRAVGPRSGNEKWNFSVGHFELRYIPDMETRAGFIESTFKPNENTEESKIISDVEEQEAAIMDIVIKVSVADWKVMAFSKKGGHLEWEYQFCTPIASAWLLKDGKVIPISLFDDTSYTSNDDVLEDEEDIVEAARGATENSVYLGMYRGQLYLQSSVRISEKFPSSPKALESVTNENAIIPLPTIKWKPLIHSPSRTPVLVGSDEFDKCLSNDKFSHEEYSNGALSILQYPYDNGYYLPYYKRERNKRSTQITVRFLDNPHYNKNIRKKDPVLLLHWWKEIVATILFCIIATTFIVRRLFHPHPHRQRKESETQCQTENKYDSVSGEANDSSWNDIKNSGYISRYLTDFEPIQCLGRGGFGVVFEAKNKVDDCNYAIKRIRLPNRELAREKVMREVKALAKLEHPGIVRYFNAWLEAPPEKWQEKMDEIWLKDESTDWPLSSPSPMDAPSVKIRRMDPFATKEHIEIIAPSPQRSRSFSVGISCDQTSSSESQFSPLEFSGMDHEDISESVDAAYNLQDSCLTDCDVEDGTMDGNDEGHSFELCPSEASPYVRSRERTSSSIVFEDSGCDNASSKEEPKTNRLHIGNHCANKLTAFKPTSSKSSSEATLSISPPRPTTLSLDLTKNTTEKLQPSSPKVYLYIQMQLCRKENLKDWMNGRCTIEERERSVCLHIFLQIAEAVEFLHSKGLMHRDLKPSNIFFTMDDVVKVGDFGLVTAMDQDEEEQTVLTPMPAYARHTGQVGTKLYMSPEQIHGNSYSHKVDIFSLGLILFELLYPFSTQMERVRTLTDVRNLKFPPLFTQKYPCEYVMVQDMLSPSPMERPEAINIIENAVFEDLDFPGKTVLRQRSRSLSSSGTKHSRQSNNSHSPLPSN
Numbers without * were called inactive; i = inactive; . = not tested or not shown; + = active, no number.

SMILES	INS promoter inh	Insulin prom up	Dynein cargo inh	Autophagy HCS	PERK inh
CC(C)(C)NC(=O)C(c1ccc(O)cc1)N(C(=O)Cn1nnc(-c2ccc(F)cc2)n1)c1ccccc1F (stereo not given)	.	-1.4	0.13	i	0
COc1ccc(-c2cc(-c3ccc(OC)cc3)nc(-c3ccc4c(c3)NC(=O)CO4)c2)cc1	-11	-0.38	-0.42	+	1
CS(=O)(=O)N(CC(=O)N1CCCC1)c1ccc(OCc2ccccc2)cc1	75*	1.7	0.16	i	0
OC(COC(c1ccc(Cl)cc1)c1ccc(Cl)cc1)CN1CCCC1 (stereo not given)	-34	-0.68	3.6	+	0
CCOc1ccc(S(=O)(=O)NC(C)C)cc1C(N)=O	.	-0.34	0.97	i	0
COc1ccc(CCn2c(=S)[nH]c3ccc(N4CCOCC4)cc3c2=O)cc1OC	.	.	-0.7	i	1
C[n+]1cc(C(=O)N2CCCCC2)ccc1/C=C/c1c[nH]c2ccccc12	.	4*	-0.26	i	0
CC1(C)Oc2ccc(C(=O)NC3CC3)cc2N(CC(=O)N2CCOCC2)C1=O	52	-0.35	-0.15	i	2
Cc1cc[n+](-c2nc([O-])n(-c3ccccc3)c2C=O)cc1	63	.	-0.31	i	1
CCCNC(=S)Nc1c(C)n(C)n(-c2ccccc2)c1=O	.	-0.02	-1.2	i	1
Cc1cc(C)c(C)c(S(=O)(=O)N2CCNCC2)c1C	.	-0.86	-0.78	+	0
Cc1cc(C)cc(COn2ccnc2)c1	68*	1.8	-0.71	i	0
N#Cc1cc2ccccc2nc1SCC(=O)Nc1ccccc1N1CCOCC1	-18	-0.12	0.37	+	0
Cc1cccc(C2=NNC(=O)C(c3ccc(Cl)cc3)C2)c1 (stereo not given)	100*	1.5	0.54	i	1
O=c1[nH]c(CN2CCN(c3ccccc3O)CC2)nc2ccccc12	-61	-0.12	-2.2	i	1
Cc1cccc(NC(=O)c2nc[nH]c2C(=O)NCC(=O)OC(C)(C)C)c1	.	0.49	0.1	.	.
COc1ccccc1/C=C/C=N/NC(=O)c1cccs1	.	.	-0.44	.	-1
C#CCN1C(=O)S/C(=C/C=C/c2ccc(N(C)C)cc2)C1=O	-270	-0.43	-0.77	+	1
Cc1nc2oc(C(=O)c3ccc(Br)cc3)c(N)c2c2c1COC(C)(C)C2	64	0.14	3.6	+	0
COc1ccccc1CCN=C(N)NS(=O)(=O)c1ccc(C)cc1	.	.	-0.23	+	-1
CCCCn1nc(-c2ccccc2)c2nc3ccccc3nc21	11	.	-1.5	+	0
Cc1c(NC(=O)c2ccccc2F)c(=O)n(-c2ccccc2)n1C	-12	1.1	0.95	i	0
COc1ccc(Nc2nc(N)nc(CSc3nncn3C)n2)cc1	77*	0.44	0.62	i	1
O=C1O/C(=C/C(=O)N2CCOCC2)c2ccccc21	-25	0.42	0.76	i	1
CC(=O)Nc1cccc(C(=O)/C=C/c2ccc(/C=C/C(=O)c3cccc(NC(C)=O)c3)cc2)c1	.	-0.27	-2.1	i	0
SMILES	INS promoter inh	Insulin prom up	Dynein cargo inh	Autophagy HCS	PERK inh
O=C1OC(c2ccco2)=N/C1=C\c1ccc(-c2cccc(C(F)(F)F)c2)o1	22	.	-1.7	i	0
CCCCCNC(=O)C(C#N)c1nc2ccccc2nc1N1CCCC1 (stereo not given)	-12	0.37	-0.31	+	0
CC(C)NC(=O)c1onc(CSc2ccc(F)cc2)c1C(=O)O	89*	0.65	0.56	i	2
CCOC(=O)c1sc(NC(=O)C2C3C=CC(C3)C2C(=O)O)nc1C (stereo not given)	-21	.	-0.19	i	3.4*
N#CC1=C(N)OC2=C(CCc3ccccc32)C1c1ccccc1 (stereo not given)	-73	-0.47	0.31	i	0
CCS(=O)(=O)c1ccc2oc(SCC(=O)NC3CCCC(C)C3C)nc2c1 (stereo not given)	-93	4.3*	-0.14	i	-2
CCOCCCn1c(SCC(=O)NCc2ccco2)nc2c(sc3ccccc32)c1=O	53	0.69	-1	i	-1
CC(C)(C)n1cc(S(=O)(=O)c2ccccc2)[nH]c1=O	.	-0.1	0.35	i	1
CCOC(=O)NC(=O)C(=CNc1ccc(C)cc1)C(=O)NC(=O)OCC	-8	-0.16	2.6	i	0
